Rows were chosen to be rich in hits. Some 0.99% of all compounds tested hit in one or more screens of this group.
DYRK1A inh = Dyrk1A (rat) kinase inhibition. inhibition, % at 12.5 µM. Q63470. ADP-Glo luminescence, NFATc1 peptide. AID 504441. 310,000 compounds, 0.43% hits; in the data active = inhibition above about 50%;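 note: plate controls were vehicle with enzyme for no effect and no enzyme for full effect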
Arr AP2 block = human beta-arrestin and AP2 interaction inhibition; FITC-arrestin peptide / GST-AP2 beads, flow cytometry; AP2 beta2 appendage carries R879A mutation; inhibition, % at 10 µM; 340,000 compounds, 0.31% hits; AID 504490;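 active = inhibition above a set limit, near 3 SD of compounds lacking own fluorescence, cut at about 54% in these data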;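 note: plate controls were DMSO wells for no effect and 5 µM unlabelled arrestin peptide for full effect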
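System: GST-tagged AP2 beta2-adaptin appendage (R879A) on 4 µm glutathione beads / Reagent: FITC-arrestin peptide, 50 nM / Detection: HyperCyt-sampled flow cytometry, FL1 channel, ex 488/em 535 nm / Timing: 12 min plus 1 h, RT / Buffer or medium: PBS plus Tween 20 (0.05%) and BSA (0.1%)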
GSK3beta inhib = blocks human GSK3beta kinase activity | activity score (negative = inhibition), % at 10 µM | 300,000 compounds, 0.038% hits | P49841 | GST-GSK3beta kinase, ADP-Glo luminescence, 60 min; hits give low values;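 active = more than half of replicate wells score below -50%, meaning over 50% inhibition versus plate controls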;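 note: 0% = median DMSO wells and -100% = median GW8510 positive control wells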
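test system = GST-tagged human GSK3beta kinase, cell-free | reagent = 25 µM ATP with peptide substrate | dosing = one dose of 10 µM per compound | schedule = 60 min reaction, RT | detection = luminescent ADP-Glo measurement of ADP formed | control set = DMSO neutral wells and GW8510 at 20 µM as positive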
GSK3A inh = blocks human GSK-3 alpha kinase; P49840; ADP-Glo luminescence, 60 min; inhibition, % at 10 µM; 320,000 compounds, 0.1% hits; AID 2650;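 active = more than half of replicates show inhibition above 20%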;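 note: GST-tagged GSK-3 alpha with peptide substrate and 25 µM ATP; 0% = DMSO neutral wells and 100% = GW8510 positive control wells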
Rin1 Abl inh = human Rin1-Abl interaction inhibition. TR-FRET Rin1/Abl binding, biochemical. inhibition, % at 7.35 µM. 360,000 compounds, 0.4% hits. AID 588664; in the data active = inhibition above about 5%, passing the limit was not always enough
STK33 inh = blocks human STK33 kinase activity; Q9BYT3; purified STK33, MBP phosphorylation, ADP-Glo luminescence; inhibition, % at 10 µM; 320,000 compounds, 0.073% hits; AID 2661;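 active = inhibition at or above 25%, using the most active replicate where run in duplicate; inactive = inhibition below 25%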
Target sequence (Q9BYT3 whole entry, looked up): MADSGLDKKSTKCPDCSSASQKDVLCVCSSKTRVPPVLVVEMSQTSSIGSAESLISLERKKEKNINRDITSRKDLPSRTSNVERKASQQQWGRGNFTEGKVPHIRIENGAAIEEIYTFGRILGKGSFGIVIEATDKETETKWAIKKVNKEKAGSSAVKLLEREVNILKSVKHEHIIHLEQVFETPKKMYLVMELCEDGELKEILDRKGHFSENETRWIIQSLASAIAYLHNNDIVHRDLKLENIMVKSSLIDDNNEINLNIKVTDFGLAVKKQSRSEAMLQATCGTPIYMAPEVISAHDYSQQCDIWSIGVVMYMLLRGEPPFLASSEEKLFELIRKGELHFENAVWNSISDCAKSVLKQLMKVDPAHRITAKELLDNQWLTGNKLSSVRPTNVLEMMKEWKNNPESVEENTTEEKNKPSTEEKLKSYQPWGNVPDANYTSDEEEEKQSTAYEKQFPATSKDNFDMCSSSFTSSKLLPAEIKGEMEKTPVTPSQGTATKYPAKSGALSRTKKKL
Arr AP2 CP1 = inhibitors of human beta-arrestin and AP2 interaction. shares compounds with Arr AP2 block. GST-AP2 beads, FITC arrestin peptide binding, flow cytometry; GST-fused beta2-adaptin appendage, R879A mutant. inhibition, % at 10 µM. 1,300 compounds, 2% hits;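 active = inhibition above a set limit, roughly 3 SD of non-fluorescent compound noise, cut at about 38% in these data; inactive = inhibition at or below that limit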;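 note: loss of bead fluorescence from 50 nM FITC arrestin peptide bound to appendage; 0% = negative control wells and 100% = excess unlabelled arrestin peptide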
GST-FITC bead = disrupts GST binding to glutathione beads, arrestin-AP2 artifact. GST-fluorescein binding to GSH beads, fluorescence, counter-screen. inhibition, % at 10 µM. shares compounds with Arr AP2 block. 1,300 compounds, 2% hits;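 active = inhibition above 50%, about 3 SD of the inhibition seen with non-fluorescent compounds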;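 note: fluorescein maleimide labelled GST captured on 4 micron glutathione beads; higher means more loss of bead fluorescence from quenching or blocked binding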
* = called active by the depositor; nt = not tested or not shown.

SMILES	DYRK1A inh	Arr AP2 block	GSK3beta inhib	GSK3A inh	Rin1 Abl inh	STK33 inh	Arr AP2 CP1	GST-FITC bead
COCCNC(=O)C1(C)CCCN(C(=O)c2ccc(C)c(F)c2)C1 (configuration not stated)	nt	nt	nt	nt	2	nt	nt	nt
OC[C@@H]1CN(Cc2ccccc2)C[C@H](n2cnc3c(NCc4ccco4)ncnc32)O1	nt	nt	nt	nt	1	nt	nt	nt
Cc1ccc(S(=O)(=O)NCC(=O)NCC(=O)N(C)Cc2ccc(Br)s2)cc1C	nt	nt	nt	nt	0	nt	nt	nt
Cc1ccc(NC(=O)CNS(=O)(=O)c2ccc(F)cc2)cc1C	-4	55*	1	2	-1	-1	-7	-5
O=C(CCCCCNC(=O)N1CCn2c1nc1ccccc12)NCCc1ccccc1	5	-7	0	-1	-1	-1	nt	nt
Cc1ccccc1NC(=S)N1CCN(c2ccccc2Cl)CC1	-7	14	-2	-2	2	0	nt	nt
O=C1NC(=O)C2(CCCCCC2)N1	8	-4	nt	nt	2	nt	nt	nt
CN(C)C(CNC(=O)CNC(=O)c1ccc2ccccc2c1)c1ccccc1 (configuration not stated)	-3	59*	-4	-1	0	-2	14	0
COc1ccc(Nc2nc3cc(C)ccc3cc2C#N)c(OC)c1	3	91*	-3	nt	-3	0	12	75*
O=C(C1CCCCC1)N1C[C@@H](n2cc(-c3ccc(F)cc3)nn2)[C@H](O)C[C@@H]1c1ccccc1	nt	nt	nt	nt	0	nt	nt	nt
N#CCC(=O)N/N=C\c1cccc(OC/C=C/c2ccccc2)c1	-4	-5	-3	2	-1	0	nt	nt
CCOc1ccccc1CNC(=O)CCCn1ncn2c(cc3occc32)c1=O	-5	64*	2	-1	-1	-3	9	1
Cc1ccc(C(=O)CSc2nc(O)cc(=O)[nH]2)cc1C	-5	24	-18	1	-3	0	nt	nt
Cc1ccsc1C(=O)Nc1cccc(-n2cnnn2)c1	nt	23	6	9	-1	1	nt	nt
Cc1ccc2cc(CN(CC3CCCO3)C(=O)NC3CCCCC3)c(=O)[nH]c2c1C (configuration not stated)	-2	12	1	-1	-5	0	-2	-4
COc1ccc(OC)c(NC(=O)CCN2CCN(c3ccccc3OC)CC2)c1	0	23	2	-3	3	-1	nt	nt
O=C(OCc1ccc(F)cc1)c1cc2ccccc2cc1O	-4	3	-1	-2	-4	0	nt	nt
C[C@@H]1CCCCO[C@H](CN(C)S(=O)(=O)c2ccc(F)cc2)[C@@H](C)CN([C@H](C)CO)C(=O)c2cc(NC(=O)Nc3ccc(C(F)(F)F)cc3)ccc2O1	nt	nt	nt	nt	0	nt	nt	nt
COC(=O)CNC(=O)C12CC3(C)CC(C)(CC(C)(C3)C1)C2	-4	59*	0	-3	1	-1	-7	-1
CCCCCOC(=O)CCN1C(=O)/C(=C2\SC(=S)N(CCC(=O)OCCCCC)C2=O)SC1=S	-7	56*	-3	-5	-3	-1	1	-2
COc1ccc2sc3cccc(NCCN(C)C)c3c(=O)c2c1	nt	nt	nt	nt	-9	nt	nt	nt
CCCSc1ccc([C@@H]2[C@@H]3C(=O)N(C)C(=O)[C@@H]3[C@]3(C(=O)OC)CCCN23)cc1OC	5	60*	nt	-2	0	0	-5	-7
CCCN(CC(=O)Nc1ccccc1C)C(=O)c1ccc(N2CCCC2=O)cc1	-4	2	nt	-1	4	0	nt	nt
Cc1ccc(C(=O)Nc2cc3c(cc2N2CCCCC2)n(C)c(=O)n3C)cc1	-6	-1	2	-1	3	0	4	3
Cc1cccc(C(=O)N/C(=C/c2ccco2)C(=O)N2CCCCCC2)c1	-1	66*	0	-1	-2	1	-2	11
SMILES	DYRK1A inh	Arr AP2 block	GSK3beta inhib	GSK3A inh	Rin1 Abl inh	STK33 inh	Arr AP2 CP1	GST-FITC bead
CCOc1ccc(Cn2nnc(C(=O)NCCc3ccc(Cl)cc3)c2N)cc1	4	-8	-3	-3	-5	1	nt	nt
O=C(Nc1c(F)c(F)c(F)c(F)c1F)c1ccc(Br)o1	nt	nt	nt	nt	-3	nt	nt	nt
O=C(CCC(=O)N1CCCCC1)Nc1ccc(Cl)c(Cl)c1	2	85*	-4	-3	1	-2	-1	-4
CCSc1nnc(NC(=O)Cc2cc(OC)c(OC)c(OC)c2)s1	nt	-22	-5	-2	-2	-1	nt	nt
COc1ccc2c3c(cccc13)N(C)N=C2C	10	62*	-2	-8	-13	1	33	11
CC(c1ccccc1)N1CC(C(=O)N2CCCC(C(N)=O)C2)CC1=O (configuration not stated)	nt	-11	nt	0	-2	-1	nt	nt
COc1ccc2cc(C(=O)Nc3ccc(F)cc3)sc(=O)c2c1OC	-3	99*	-5	-6	-5	-2	-1	-3
COc1ccc(C(=O)Nc2cc(C)nn2-c2nc3ccccc3[nH]2)c(OC)c1	-1	7	-3	-1	0	-5	19	-6
Cc1cccnc1NC(=O)CSc1ccc2c(c1)OCCO2	nt	27	nt	-1	2	2	nt	nt
O=c1c2c3c(sc2nc2n1CCCCC2)CCC3	-4	104*	-6	nt	1	-1	-3	-5
CCc1nnc(NC(=O)Cc2cc(OC)c(OC)c(OC)c2)s1	1	71*	3	0	3	-1	-7	-4
Cn1c2ccccc2c2ccc3c(c21)C(=O)C=CC3=O	5	70*	nt	nt	5	nt	55*	2
CCn1cnc2cc(NC(=O)COc3ccc(C)cc3)ccc21	2	-3	nt	nt	4	nt	nt	nt
